Laboratory results from ChEMBL document CHEMBL1141286, “Benzochromenones from the marine crinoid Comantheria rotula inhibit hypoxia-inducible factor-1 (HIF-1) in cell-based reporter assays and differentially suppress the growth of certain tumor cell lines” (J Nat Prod, 2007).
Activity calls are given as the source filed them. The rule behind the calls is not given here.

What was measured:
[1] = system: UACC-257; test: Growth inhibition of human UACC257 cells; assay type: functional
[2] = system: MCF7; test: Growth inhibition of human MCF7 cells; assay type: functional
[3] = system: OVCAR-4; test: Growth inhibition of human OVACAR4 cells; assay type: functional
[4] = system: HCT-116; test: Growth inhibition of human HCT116 cells; assay type: functional
[5] = system: RXF 393; test: Growth inhibition of human RXF393 cells; assay type: functional
[6] = system: SN12C; test: Growth inhibition of human SN12C cells; assay type: functional
[7] = system: PC-3; test: Growth inhibition of human PC3 cells; assay type: functional
[8] = system: UACC-62; test: Growth inhibition of human UACC62 cells; assay type: functional
[9] = system: COLO 205; test: Growth inhibition of human COLO205 cells; assay type: functional
[10] = system: SNB-19; test: Growth inhibition of human SNB19 cells; assay type: functional
[11] = system: SNB-75; test: Growth inhibition of human SNB75 cells; assay type: functional
[12] = target: Hypoxia inducible factors; HIF-1-alpha, HIF-2-alpha (Homo sapiens, UniProt Q16665+Q99814); test: Inhibition of HIF1 activation in human T47D cells by TK-luciferase assay; assay type: cell-based
Method in brief: (§1)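 HIF-1 reporter (pHRE-TK-Luc) assays in transfected PC-3 or T47D cells; HIF-1 induced by hypoxia or by the hypoxia mimetic 1,10-phenanthroline (10 μM); compounds at half-log concentrations; luciferase activity measured; IC50 from experiments in triplicate.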

[13] = system: SK-MEL-5; test: Growth inhibition of human SK-MEL5 cells; assay type: functional
[14] = system: CCRF-CEM; test: Growth inhibition of human CCRF-CEM cells; assay type: functional
[15] = system: NCI-H226; test: Growth inhibition of human NCI-H226 cells; assay type: functional
[16] = system: SK-MEL-28; test: Growth inhibition of human SK-MEL28 cells; assay type: functional
[17] = system: TK-10; test: Growth inhibition of human TK10 cells; assay type: functional
[18] = system: SF-268; test: Growth inhibition of human SF268 cells; assay type: functional
[19] = Inhibition of HIF1 activation in PC3 cells by TK-luciferase assay; assay type: cell-based; settings: Homo sapiens, PC-3; method in brief: as §1
[20] = system: HOP-62; test: Growth inhibition of human HOP62 cells; assay type: functional
[21] = system: UO-31; test: Growth inhibition of human UO31 cells; assay type: functional
[22] = system: HT-29; test: Growth inhibition of human HT29 cells; assay type: functional
[23] = system: CAKI-1; test: Growth inhibition of human CAKI1 cells; assay type: functional
[24] = system: MOLT-4; test: Growth inhibition of human MOLT4 cells; assay type: functional
[25] = system: Malme-3M; test: Growth inhibition of human MALME-3M cells; assay type: functional
[26] = system: SF-295; test: Growth inhibition of human SF295 cells; assay type: functional
[27] = system: ACHN; test: Growth inhibition of human ACHN cells; assay type: functional
[28] = system: SR; test: Growth inhibition of human SR cells; assay type: functional
[29] = system: HL-60; test: Growth inhibition of human HL60 cells; assay type: functional
[30] = Inhibition of 1,10-phenanthroline-induced HIF1 activation in T47D cells by TK-luciferase assay; assay type: cell-based; settings: Homo sapiens; method in brief: as §1
[31] = system: T47D; test: Inhibition of 1,10-phenanthroline-induced VEGF protein secretion in human T47D cells at 10 uM after 16 hrs by ELISA; assay type: functional, cell-based
Method in brief: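 T47D cells stimulated with 1,10-phenanthroline, compound at 10 μM; secreted VEGF in conditioned media by ELISA, normalized to cell-lysate protein.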

[32] = Growth inhibition of human OVACAR3 cells; assay type: functional
[33] = system: NCI-H460; test: Growth inhibition of human NCI-H460 cells; assay type: functional
[34] = system: A498; test: Growth inhibition of human A498 cells; assay type: functional
[35] = system: Hs-578T; test: Growth inhibition of human HS578T cells; assay type: functional
[36] = system: HCC 2998; test: Growth inhibition of human HCC2998 cells; assay type: functional
[37] = system: NCI-H522; test: Growth inhibition of human NCI-H522 cells; assay type: functional
[38] = system: T47D; test: Growth inhibition of human T47D cells; assay type: functional
[39] = system: MDA-MB-435; test: Growth inhibition of human MDA-MB-435 cells; assay type: functional
[40] = system: KM12; test: Growth inhibition of human KM12 cells; assay type: functional
[41] = read-out: Log LC50 (the source's name) (converted)

For `COc1cc(O)cc2cc3oc(C)cc(=O)c3c(OC)c12` [COMANTHERIN], the GI50 [1] was > 100 µM, the LC50 [1] was > 100 µM and the TGI ([1]; read-out: Log TGI (converted)) was > 100 µM. For the same compound, the GI50 [2] was > 100 µM, the LC50 [2] was > 100 µM and the TGI ([2]; read-out: Log TGI (converted)) was > 100 µM. The GI50 [3] was > 100 µM, the LC50 [3] was > 100 µM and the TGI ([3]; read-out: Log TGI (converted)) was > 100 µM. For the same compound, the GI50 [4] was > 100 µM, the CC50 [4, 41] was > 100 µM and the TGI ([4]; read-out: Log TGI (converted)) was > 100 µM. The GI50 [5] was > 100 µM, the LC50 [5] was > 100 µM and the TGI ([5]; read-out: Log TGI (converted)) was > 100 µM. For the same compound, the GI50 [6] was > 100 µM, the LC50 [6] was > 100 µM and the TGI ([6]; read-out: Log TGI (converted)) was > 100 µM. The GI50 [7] was 85.1 µM, the LC50 [7] was > 100 µM and the TGI ([7]; read-out: Log TGI (converted)) was > 100 µM. The GI50 [8] was > 100 µM, the LC50 (lethal concentration, 50% cell kill) [8] was > 100 µM and the TGI ([8]; read-out: Log TGI (converted)) was > 100 µM. For the same compound, the GI50 [9] was > 100 µM, the CC50 [9, 41] was > 100 µM and the TGI ([9]; read-out: Log TGI (converted)) was > 100 µM. The GI50 [10] was > 100 µM, the LC50 [10] was > 100 µM and the TGI ([10]; read-out: Log TGI (converted)) was > 100 µM. For the same compound, the GI50 [11] was > 100 µM, the LC50 [11] was > 100 µM and the TGI ([11]; read-out: Log TGI (converted)) was > 100 µM. For the same compound, the IC50 [12] was 2.9 µM, the GI50 [13] was > 100 µM and the LC50 [13] was > 100 µM. The TGI ([13]; read-out: Log TGI (converted)) was > 100 µM, the GI50 [14] was 2.09 µM and the LC50 [14] was > 100 µM. For the same compound, the TGI ([14]; read-out: Log TGI (converted)) was > 100 µM, the GI50 [15] was > 100 µM and the CC50 [15, 41] was > 100 µM. The TGI ([15]; read-out: Log TGI (converted)) was > 100 µM, the GI50 [16] was > 100 µM and the CC50 [16, 41] was > 100 µM. For the same compound, the TGI ([16]; read-out: Log TGI (converted)) was > 100 µM, the GI50 [17] was > 100 µM and the LC50 [17] was > 100 µM. The TGI ([17]; read-out: Log TGI (converted)) was > 100 µM, the GI50 [18] was 85.1 µM and the LC50 [18] was > 100 µM. The TGI ([18]; read-out: Log TGI (converted)) was > 100 µM, the IC50 [19] was 10 µM and the GI50 [20] was > 100 µM. The CC50 [20, 41] was > 100 µM, the TGI ([20]; read-out: Log TGI (converted)) was > 100 µM and the GI50 [21] was > 100 µM. For the same compound, the LC50 [21] was > 100 µM, the TGI ([21]; read-out: Log TGI (converted)) was > 100 µM and the GI50 [22] was > 100 µM. For the same compound, the CC50 [22, 41] was > 100 µM, the TGI ([22]; read-out: Log TGI (converted)) was > 100 µM and the GI50 [23] was > 100 µM. The LC50 [23] was > 100 µM, the TGI ([23]; read-out: Log TGI (converted)) was > 100 µM and the GI50 [24] was > 100 µM. For the same compound, the CC50 [24, 41] was > 100 µM, the TGI ([24]; read-out: Log TGI (converted)) was > 100 µM and the GI50 [25] was > 100 µM. The CC50 [25, 41] was > 100 µM, the TGI ([25]; read-out: Log TGI (converted)) was > 100 µM and the GI50 [26] was > 100 µM. For the same compound, the LC50 [26] was > 100 µM, the TGI ([26]; read-out: Log TGI (converted)) was > 100 µM and the GI50 [27] was > 100 µM. The CC50 [27, 41] was > 100 µM, the TGI ([27]; read-out: Log TGI (converted)) was > 100 µM and the GI50 [28] was 97.7 µM. The CC50 [28, 41] was > 100 µM, the TGI ([28]; read-out: Log TGI (converted)) was > 100 µM and the GI50 [29] was > 100 µM. The LC50 [29] was > 100 µM, the TGI ([29]; read-out: Log TGI (converted)) was > 100 µM and the IC50 [30] was 2.7 µM. For the same compound, the Activity [31] was “inactive”, the GI50 [32] was > 100 µM and the CC50 [32, 41] was > 100 µM. The TGI ([32]; read-out: Log TGI (converted)) was > 100 µM, the GI50 [33] was > 100 µM and the CC50 [33, 41] was > 100 µM. The TGI ([33]; read-out: Log TGI (converted)) was > 100 µM, the GI50 [34] was > 100 µM and the LC50 [34] was > 100 µM. For the same compound, the TGI ([34]; read-out: Log TGI (converted)) was > 100 µM, the GI50 [35] was 21.9 µM and the LC50 [35] was > 100 µM. For the same compound, the TGI ([35]; read-out: Log TGI (converted)) was > 100 µM, the GI50 [36] was > 100 µM and the CC50 [36, 41] was > 100 µM. The TGI ([36]; read-out: Log TGI (converted)) was > 100 µM, the GI50 [37] was > 100 µM and the CC50 [37, 41] was > 100 µM. For the same compound, the TGI ([37]; read-out: Log TGI (converted)) was > 100 µM, the GI50 [38] was 81.3 µM and the LC50 [38] was > 100 µM. For the same compound, the TGI ([38]; read-out: Log TGI (converted)) was > 100 µM, the GI50 [39] was > 100 µM and the LC50 [39] was > 100 µM. The TGI ([39]; read-out: Log TGI (converted)) was > 100 µM, the GI50 [40] was > 100 µM and the CC50 [40, 41] was > 100 µM. For the same compound, the TGI ([40]; read-out: Log TGI (converted)) was > 100 µM.
